Bioassay records as filed in PubChem BioAssay.
MrgX1 PAM: human MrgX1 positive allosteric modulation, primary screen | Q96LB2 | MrgX1-HEK293, Fluo-4 calcium flux, FDSS; hits give high values | B-score at 10 µM | 0.63% of 310,000 active | AID 588675;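 active = plate-corrected calcium response at least 3 library SD above typical, normal starting fluorescence, not activating the receptor alone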;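 note: compound read alongside a low EC10 to EC30 dose of BAM8-22 agonist; peak minus trough fluorescence over baseline measured at the second addition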
Target sequence (Q96LB2 whole entry, looked up): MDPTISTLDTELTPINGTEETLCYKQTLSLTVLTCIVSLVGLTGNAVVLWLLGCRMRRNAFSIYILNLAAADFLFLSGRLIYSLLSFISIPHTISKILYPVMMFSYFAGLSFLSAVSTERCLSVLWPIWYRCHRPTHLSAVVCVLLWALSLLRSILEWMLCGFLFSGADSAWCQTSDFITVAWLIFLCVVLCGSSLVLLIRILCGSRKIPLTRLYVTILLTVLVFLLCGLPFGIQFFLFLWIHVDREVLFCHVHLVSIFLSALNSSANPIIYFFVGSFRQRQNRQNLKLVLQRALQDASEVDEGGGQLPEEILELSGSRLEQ
MrgX1 ag: agonists of human MrgX1 receptor. AID 588627. 0.44% of 310,000 active. B-score at 10 µM. MrgX1-HEK293 cells, Fluo-4 calcium fluorescence, agonist mode; hits give high values;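 active = calcium response B-score plate-corrected fluorescence ratio at least 3 library SD, with starting fluorescence B-score inside 5 SD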
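Assay system: MrgX1-expressing HEK293 cells / Amount: fifteen thousand cells per well / Doses: test compound in the initial addition of three / Timing: cells plated overnight, dye loaded 0.5 h 37 °C, 0.5 h room temperature / Technique: kinetic calcium dye fluorescence, Fluo-4 NW / Control set: positive and negative controls per plate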
RGS4 pot: potentiators or activators of RGS4. B-score at 10 µM. HEK293 M3R/inducible RGS4, carbachol calcium flux Fluo4; hits give low values. 0.92% of 310,000 active;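 active = B-score of the integrated calcium signal more than 4 SD below the library mean, with starting fluorescence not abnormally high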;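 note: negative B-score means reduced calcium response which marks RGS4 activation or potentiation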
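Assay system: HEK293 FlpIn-TREx cells, stable M3R, doxycycline-inducible RGS4 / Probe or stimulus: carbachol, ECmax concentration / Times: overnight RGS4 induction, 30 min dye load 37 °C, 20 min compound RT / Signal: kinetic calcium fluorescence imaging with Fluo4-AM dye, 2 µM / Measure: Agonist-evoked peak-minus-minimum fluorescence over baseline, integrated ratio, B score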
RGS4 inh: human RGS4 inhibition; B-score at 10 µM; 0.45% of 310,000 active; HEK293 M3R/RGS4 inducible, Fluo-4 calcium flux; hits give high values; triggered by carbachol at its EC20; P49798;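 active = B-score, a plate-corrected calcium signal, over three deviations above library mean, with baseline fluorescence within five deviations of library mean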;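 note: RGS4 expression induced by doxycycline in cells with stable M3 receptor; B-score is computed from the integrated fluorescence ratio over baseline after carbachol; higher B-score means a larger calcium signal and so more RGS4 inhibition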
Target sequence (P49798 whole entry, looked up): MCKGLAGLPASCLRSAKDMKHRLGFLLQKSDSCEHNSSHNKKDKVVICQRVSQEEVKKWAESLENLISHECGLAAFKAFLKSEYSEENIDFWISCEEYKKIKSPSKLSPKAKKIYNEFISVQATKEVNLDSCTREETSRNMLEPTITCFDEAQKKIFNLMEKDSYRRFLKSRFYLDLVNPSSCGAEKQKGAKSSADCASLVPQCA
MrgX1 antagonist: human MrgX1 receptor antagonism, primary screen. Q96LB2. MRGX1-HEK293 calcium flux, Fluo-4, BAM8-22 antagonism; hits give low values. B-score at 10 µM. 1.3% of 310,000 active;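 active = calcium-response B-score plate-corrected more than 3 library SD below zero, starting fluorescence within 5 deviations, no agonist response on first addition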;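 note: peak minus trough fluorescence over baseline after final BAM8-22 challenge near maximal dose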
MrgX1 PAM conf: confirmation of human MrgX1 receptor positive allosteric modulators; shares compounds with MrgX1 PAM; MrgX1-HEK293, Fluo-4 calcium fluorescence, FDSS; activation (ratio percentage), % at 10 µM; 13% of 1,200 active;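 active = ratio at least 3 SD above the weak peptide control, stable starting fluorescence, no direct agonism earlier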;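 note: compound followed by low BAM8-22 agonist challenge near EC20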
MrgX1 antag conf: human MrgX1 receptor antagonism, re-confirmation screen; shares compounds with MrgX1 antagonist; MrgX1-HEK293, BAM8-22 calcium flux, Fluo-4; hits give low values; remaining BAM8-22 calcium response % of control (hits give low values), % at 10 µM; 19% of 2,300 active; AID 602420;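 active = remaining agonist calcium response no higher than 100% minus 3 SD of agonist-only control wells, with starting fluorescence near control levels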;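 note: agonist BAM8-22 given at a near maximal EC90 to ECmax level; peak minus minimum fluorescence divided by baseline after agonist addition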
HEK293 Ca flux: MrgX1 antagonist counter-screen hit in parental HEK293 cells; fluorescence ratio F(max-min)/F0 at 10 µM; 2% of 4,000 active; AID 624111; shares compounds with MrgX1 antagonist; Fluo-4 calcium fluorescence, FDSS;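 active = duplicate-averaged calcium fluorescence ratio at least three times the standard deviation of buffer wells, a nonspecific response in parental cells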
HEK293 Ca counter: MrgX1 allosteric activator counter-screen hit in parental HEK293 cells; AID 624114; fluorescence ratio F(max-min)/F0 at 10 µM; 0.4% of 4,000 active; shares compounds with MrgX1 antagonist; parental HEK293 calcium flux, Fluo-4 fluorescence ratio; hits give high values;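 active = calcium fluorescence ratio, averaged over duplicates, at least 3 SD of the buffer-well ratio, meaning a nonspecific response in receptor-free cells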;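 note: untransfected parental HEK293 lacking MrgX1 used as counterscreen for MrgX1 allosteric activators; fluorescence change taken during the second addition on a kinetic imager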
HEK293 Ca cntr2: activity in parental HEK293 cells lacking MrgX1 receptor; fluorescence ratio F(max-min)/F0 at 10 µM; Fluo-4 calcium fluorescence (FDSS); hits give high values; 8.7% of 4,000 active; AID 624115; shares compounds with MrgX1 antagonist;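 active = calcium fluorescence ratio at least three times the spread of buffer wells, meaning a non-specific response in parental cells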
Active calls of the source: *; i = inactive; . = not tested or not shown. Compounds with a hit are over-represented: about 3.5% of the library has one in this group of screens.

SMILES	MrgX1 PAM	MrgX1 ag	RGS4 pot	RGS4 inh	MrgX1 antagonist	MrgX1 PAM conf	HEK293 Ca flux	HEK293 Ca counter	HEK293 Ca cntr2	others
O=C(Nc1ccc(F)cc1F)C1CCN(S(=O)(=O)c2cccnc2)CC1	i	i	i	i	i	.	.	.	.
CCCOc1ccccc1C1CC(=O)NC(C)=C1C(=O)OCC(C)C (configuration not stated)	i	i	i	i	i	.	.	.	.
O=[N+]([O-])c1cccnc1Oc1ccc(F)cc1	i	i	i	i	i	.	.	.	.
CCOc1ccc(-c2nnc3n2N=C(c2ccc(OC)cc2)CS3)cc1	i	i	i	i	i	.	.	.	.
O=C(Nc1ccccc1N1CCOCC1)c1ccc2ccccc2c1	7.2*	i	i	i	i	i	i	i	i
O=C(c1cc(COc2ccc(F)cc2Cl)on1)N1CCSCC1	i	i	i	i	i	.	.	.	.
CC(=Nc1cccc(C)c1)c1sc2ccccc2c1O	8.1*	i	i	i	i	i	i	i	57*
CC12COC3(C(=O)Nc4ccc5ccccc5c4)CC1CCC32C (configuration not stated)	17*	i	i	i	i	i	i	i	i
Cc1ccc(NC(=O)c2ccccc2O)cc1	11*	i	i	i	i	i	i	i	i
CCN(CC)c1ccc(/C=C/c2cc(-c3ccccc3)c3ccccc3n2)cc1	i	i	i	i	-15*	.	0.065*	i	i	MrgX1 antag conf=i
O=C(CSc1nnc(C2CCCCC2)n1Cc1ccccc1)NCc1ccco1	i	i	i	i	i	.	.	.	.
Cc1cc(C)c(C#N)c(Sc2ccc(N)cc2)n1	12*	i	i	i	i	i	i	i	i
CCOC(=O)C1CCCN(C(=O)c2sc3nc(-c4ccc(F)cc4)cn3c2C)C1 (configuration not stated)	7.3*	i	i	i	i	14%*	i	i	i
CC1CCCCC1Nc1nc2ccc(Cl)cc2n2cnnc12 (configuration not stated)	9.2*	i	i	i	i	i	i	i	i
Clc1ccc(-c2cc3ccccc3nc2N2CCOCC2)cc1	11*	i	i	i	i	i	i	i	i
CS(=O)(=O)N(Cc1cc2ccccc2[nH]c1=O)C1CCCCC1	6.8*	i	i	i	i	i	i	i	i
Cc1c(NC(=O)CSc2ncccn2)c(=O)n(-c2ccccc2)n1C	i	i	i	i	i	.	.	.	.
CCC(CC)c1nnc(NC(=O)CCc2ccccc2OC)s1	i	i	i	i	i	.	.	.	.
Cc1sc(NC(=O)c2cccnc2)nc1-c1ccccc1	11*	i	i	i	i	i	i	i	i
Cc1cc(C)nc(NC(=O)c2c(-c3ccccc3Cl)noc2C)c1	i	i	i	i	i	.	.	.	.
Cn1c(=O)c2c(nc(CN3CCc4ccccc4C3)n2Cc2ccccc2)n(C)c1=O	17*	i	i	i	i	13%*	i	i	i
C=CCN(CC=C)C(=S)NC(=O)c1ccc(C)c(Br)c1	8.3*	i	i	i	i	i	i	i	i
COc1ccc(NC(C)=[N+](C)CCNS(=O)(=O)c2ccc(Cl)cc2)cc1	i	i	i	i	i	.	.	.	.
COc1ccccc1C/C(N)=N/OC(=O)/C=C/c1ccccc1	i	i	i	i	i	.	.	.	.
CC(=O)N(c1ccc(Cl)cc1)c1cn(C(C)=O)c2ccccc12	i	i	i	i	i	.	.	.	.
SMILES	MrgX1 PAM	MrgX1 ag	RGS4 pot	RGS4 inh	MrgX1 antagonist	MrgX1 PAM conf	HEK293 Ca flux	HEK293 Ca counter	HEK293 Ca cntr2	others
O=C(CC(C(=O)O)c1ccc(Cl)cc1Cl)c1ccc(Cl)cc1 (configuration not stated)	i	i	i	i	i	.	.	.	.
CC(=O)c1ccc(S(=O)(=O)NC2CCCCCCC2)cc1	i	i	i	i	i	.	.	.	.
CC1Oc2ccccc2C(=O)N(CC(=O)c2ccc3c(c2)OCCO3)C1=O (configuration not stated)	i	i	i	i	i	.	.	.	.
Cc1sc2ncnc(NCC(C)(C)N3CCOCC3)c2c1C	8.7*	i	i	i	i	i	i	i	i
CC1(C)Cc2c(cnn2-c2ccccc2)C(NC(=O)CCc2ccc(=O)[nH]n2)C1 (configuration not stated)	i	i	i	i	i	.	.	.	.
OCCNc1nc(Nc2ccccc2O)nc(N2CCCC2)n1	i	i	i	i	i	.	.	.	.
O=C(O)C1C2CCC(O2)C1C(=O)Nc1ccc(F)c(Cl)c1 (configuration not stated)	i	i	i	i	i	.	.	.	.
Cc1nc(Nc2ccccc2F)c2oc3ccccc3c2n1	7*	i	i	i	i	i	i	i	i
CC(C)(C)c1ccc(-n2ncc3c2CCCC3NC(=O)CN2CCCC2=O)cc1 (configuration not stated)	13*	i	i	i	i	i	i	i	i
CCNc1nc(SCCOc2ccc(Br)cc2)nc(N(C)C)n1	i	i	i	i	i	.	.	.	.
Cc1cccc(OCC(=O)Nc2ccc(CN3CCOCC3)cc2)c1C	i	i	i	i	-6.7*	.	i	i	i	MrgX1 antag conf=i
COC(=O)C(C)SC1=N/C(=C/c2ccc(-n3cncn3)cc2)C(=O)N1 (configuration not stated)	i	i	i	i	i	.	.	.	.
Clc1cccc2c1Sc1ccccc1CC2N1CCNCC1 (configuration not stated)	14*	i	i	i	i	i	i	i	i
Cc1c(CC(=O)O)c(=O)oc2cc3c(cc12)CCC(C)(C)O3	i	i	i	i	i	.	.	.	.
